{"source": "ChEMBL document CHEMBL3784969", "about": "“Pharmacokinetics of flutamide in patients with renal insufficiency” (Br J Clin Pharmacol, 1999)", "key": {"Homo sapiens [1]": {"test_system": "Homo sapiens", "experiment": "AUC (0 to infinity) in patient (3 patients) with renal insufficiency at 250 mg, po assessed as hydroxy flutamide administered as single dose by gas chromatography", "type": "ADME, organism-based", "design": "dose 250 mg, time infinity, route oral", "settings": "in vivo"}, "[2]": {"experiment": "Cmax in patient (7 patients) with renal insufficiency at 250 mg, po administered as single dose by gas chromatography", "type": "ADME, organism-based", "design": "dose 250 mg, route oral", "settings": "human, in vivo"}, "Homo sapiens [3]": {"test_system": "Homo sapiens", "experiment": "AUC (0 to 96 hrs) in patient (7 patients) with renal insufficiency at 250 mg, po assessed as hydroxy flutamide administered as single dose by gas chromatography", "type": "ADME, organism-based", "design": "time < 96 hr, dose 250 mg, route oral", "settings": "in vivo"}, "Homo sapiens [4]": {"test_system": "Homo sapiens", "experiment": "Renal clearance in patient (7 patients) with renal insufficiency assessed as hydroxy flutamide at 250 mg, po administered as single dose by gas chromatography", "type": "ADME, organism-based, Kidney", "settings": "in vivo", "procedure,_shortened": "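Males grouped by 24 h CLcr normalised to body surface area (>80, 50–80, 30–49, 5–29 ml min−1 1.73 m−2), fasted 10 h pre-dose and 4 h post-dose, given a single oral 250 mg flutamide dose. Plasma sampled 0–96 h; urine collected in blocks to 96 h. Flutamide and hydroxyflutamide measured by GC with electron-capture detection. Renal CL = Ae(0,96 h)/AUC(0,96 h); t1/2 = 0.693/λz.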"}, "[5]": {"experiment": "Plasma protein binding in healthy geriatric volunteer by equilibrium dialysis method", "type": "ADME, cell-free", "settings": "human, read-out: PPB"}, "Homo sapiens [6]": {"test_system": "Homo sapiens", "experiment": "AUC (0 to infinity) in patient (7 patients) with renal insufficiency at 250 mg, po assessed as hydroxy flutamide administered as single dose by gas chromatography", "type": "ADME, organism-based", "design": "dose 250 mg, route oral, time infinity", "settings": "in vivo"}}, "data": [{"smiles": "CC(C)C(=O)Nc1ccc([N+](=O)[O-])c(C(F)(F)F)c1", "note": "[FLUTAMIDE]", "values": [{"measurement": "AUC", "setting": "Homo sapiens [1]", "result": 6907, "unit": "ng·h/mL"}, {"measurement": "Cmax", "setting": "[2]", "result": 20.9, "unit": "ng/mL"}, {"measurement": "AUC", "setting": "Homo sapiens [3]", "result": 4993, "unit": "ng·h/mL"}, {"measurement": "CL", "setting": "Homo sapiens [4]", "result": 0.3, "unit": "mL/min"}, {"measurement": "fraction unbound", "setting": "[5]", "result": "< 0.06"}, {"measurement": "AUC", "setting": "Homo sapiens [6]", "result": 4993, "unit": "ng·h/mL"}]}]}
